These results are taken from ChEMBL document CHEMBL1671627, “Increasing trends in antimicrobial resistance among clinically important anaerobes and Bacteroides fragilis isolates causing nosocomial infections: emerging resistance to carbapenems” (2008).

The subject of experiment [1] is Bacteroides fragilis. Briefly: Antibacterial activity against Bacteroides fragilis assessed as susceptible isolates by CLSI agar dilution method in presence of Tazobactam. The experiment is classed as functional. In outline:
(§1)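 Agar dilution per CLSI guidelines on nonduplicate anaerobic bloodstream isolates collected at NTUH, January to December 2006. Isolates were spotted by Steers replicator onto supplemented Brucella blood agar and incubated anaerobically for 48 h at 35°C. MIC was the lowest drug concentration that inhibited growth. B. fragilis ATCC 25285, B. thetaiotaomicron ATCC 29741 and E. lentum ATCC 43055 were run as QC in each run.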
(In general: Agar dilution tests growth on a series of plates holding different concentrations.)

The next experiment has as its system Phocaeicola vulgatus. Briefly: Antibacterial activity against beta-lactamase producing Bacteroides vulgatus assessed as resistant isolates by CLSI agar dilution method in presence of Tazobactam. It is filed as functional. In a few lines:
(§2)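 207 nonduplicate anaerobic blood isolates from patients with bloodstream infections at NTUH, collected January–December 2006. MICs were determined by agar dilution following CLSI guidelines. Inocula were applied with a Steers replicator onto supplemented Brucella blood agar and incubated 48 h at 35°C in an anaerobic chamber. MIC was the lowest concentration inhibiting growth. B. fragilis ATCC 25285, B. thetaiotaomicron ATCC 29741 and E. lentum ATCC 43055 served as controls in each run.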

In experiment [2] the test system is Fusobacterium varium. The experiment is described as follows: Antibacterial activity against Fusobacterium varium assessed as resistant isolates by CLSI agar dilution method. It is filed as functional.
The subject of experiment [3] is Fusobacterium nucleatum. Briefly: Antibacterial activity against Fusobacterium nucleatum assessed as resistant isolates by CLSI agar dilution method. It is filed as functional.
The test system of experiment [4] is Fusobacterium mortiferum. Briefly: Antibacterial activity against Fusobacterium mortiferum assessed as resistant isolates by CLSI agar dilution method. It is filed as functional.
Experiment [5] has as its system Fusobacterium varium. The experiment is described as follows: Antibacterial activity against Fusobacterium varium assessed as susceptible isolates by CLSI agar dilution method in presence of Tazobactam. The experiment is classed as functional. In a few lines:
as §1

The test system of experiment [6] is Fusobacterium mortiferum. The experiment is described as follows: Antibacterial activity against Fusobacterium mortiferum assessed as susceptible isolates by CLSI agar dilution method in presence of Tazobactam. It is filed as functional. In a few lines:
as §1

Experiment [7] relates to Clostridium paraputrificum. The experiment is described as follows: Antibacterial activity against beta-lactamase producing Clostridium paraputrificum by CLSI agar dilution method. It is filed as functional.
The test system of experiment [8] is Clostridium tertium. Briefly: Antibacterial activity against beta-lactamase producing Clostridium tertium by CLSI agar dilution method in presence of Tazobactam. It is filed as functional. In a few lines: (§3)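 CLSI agar dilution MICs for anaerobic blood isolates (nonduplicate) collected from bloodstream-infection patients at a Taiwanese tertiary hospital, January–December 2006. Isolates were spotted by Steers replicator onto supplemented Brucella blood agar and incubated anaerobically for 48 h at 35°C. MIC was the lowest drug concentration inhibiting growth. Each run included B. fragilis ATCC 25285, B. thetaiotaomicron ATCC 29741 and E. lentum ATCC 43055 as quality-control strains.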

Experiment [9] has as its system Bacteroides fragilis. The experiment is described as follows: Antibacterial activity against Bacteroides fragilis by CLSI agar dilution method. It is filed as functional.
The subject of experiment [10] is Bacteroides thetaiotaomicron. Briefly: Antibacterial activity against beta-lactamase producing Bacteroides thetaiotaomicron by CLSI agar dilution method. It is filed as functional.
The test system of experiment [11] is Clostridium tertium. Briefly: Antibacterial activity against beta-lactamase producing Clostridium tertium assessed as resistant isolates by CLSI agar dilution method. It is filed as functional.
The test system of experiment [12] is Clostridium tertium. Briefly: Antibacterial activity against beta-lactamase producing Clostridium tertium assessed as susceptible isolates by CLSI agar dilution method in presence of Tazobactam. It is filed as functional. In outline: as §3
For experiment [13], the system named is Peptostreptococcus anaerobius. Briefly: Antibacterial activity against beta-lactamase producing Peptostreptococcus anaerobius assessed as susceptible isolates by CLSI agar dilution method. The experiment is classed as functional.
For experiment [14], the system named is Parvimonas micra. The experiment is described as follows: Antibacterial activity against beta-lactamase producing Micromonas micros by CLSI agar dilution method. The experiment is classed as functional.
The test system of experiment [15] is Peptoniphilus asaccharolyticus. The experiment is described as follows: Antibacterial activity against beta-lactamase producing Peptoniphilus asaccharolyticus by CLSI agar dilution method. The experiment is classed as functional.
For experiment [16], the system named is Finegoldia magna. The experiment is described as follows: Antibacterial activity against beta-lactamase producing Finegoldia magna by CLSI agar dilution method in presence of Tazobactam. It is filed as functional. In a few lines:
as §3

Experiment [17] deals with Finegoldia magna. The experiment is described as follows: Antibacterial activity against beta-lactamase producing Finegoldia magna assessed as susceptible isolates by CLSI agar dilution method in presence of Tazobactam. The experiment is classed as functional. In a few lines: as §3
Experiment [18] deals with Bacteroides thetaiotaomicron. Briefly: Antibacterial activity against beta-lactamase producing Bacteroides thetaiotaomicron assessed as susceptible isolates by CLSI agar dilution method in presence of clavulanate. It is filed as functional. In outline: as §1
For experiment [19], the system named is Fusobacterium varium. Briefly: Antibacterial activity against Fusobacterium varium by CLSI agar dilution method in presence of clavulanate. It is filed as functional. In a few lines:
as §1

For experiment [20], the system named is Fusobacterium mortiferum. The experiment is described as follows: Antibacterial activity against Fusobacterium mortiferum assessed as susceptible isolates by CLSI agar dilution method in presence of clavulanate. The experiment is classed as functional. In outline:
as §1

For experiment [21], the system named is Fusobacterium nucleatum. Briefly: Antibacterial activity against Fusobacterium nucleatum assessed as resistant isolates by CLSI agar dilution method in presence of clavulanate. The experiment is classed as functional. In outline:
as §2

Experiment [22] relates to Prevotella buccae. The experiment is described as follows: Antibacterial activity against Prevotella buccae by CLSI agar dilution method in presence of clavulanate. Conditions: Segatella buccae. The experiment is classed as functional. In a few lines:
as §1

Experiment [23] concerns Prevotella buccae. Briefly: Antibacterial activity against Prevotella buccae assessed as susceptible isolates by CLSI agar dilution method in presence of clavulanate. The experiment is classed as functional, Segatella buccae. In a few lines: as §1
In experiment [24] the test system is Prevotella melaninogenica. Briefly: Antibacterial activity against Prevotella melaninogenica assessed as susceptible isolates by CLSI agar dilution method in presence of clavulanate. The experiment is classed as functional. In outline: as §1
The test system of experiment [25] is Prevotella buccae. Briefly: Antibacterial activity against Prevotella buccae assessed as resistant isolates by CLSI agar dilution method in presence of clavulanate. It is filed as functional, Segatella buccae. In a few lines:
as §2

Experiment [26] concerns Bacteroides fragilis. Briefly: Antibacterial activity against Bacteroides fragilis by CLSI agar dilution method in presence of clavulanate. It is filed as functional. In outline: as §1
In the next experiment the test system is Clostridium septicum. The experiment is described as follows: Antibacterial activity against beta-lactamase producing Clostridium septicum assessed as susceptible isolates by CLSI agar dilution method in presence of clavulanate. The experiment is classed as functional. In outline: as §3
The subject of experiment [27] is Clostridium tertium. The experiment is described as follows: Antibacterial activity against beta-lactamase producing Clostridium tertium assessed as resistant isolates by CLSI agar dilution method in presence of clavulanate. It is filed as functional. In a few lines:
as §2

Experiment [28] concerns Peptostreptococcus anaerobius. The experiment is described as follows: Antibacterial activity against beta-lactamase producing Peptostreptococcus anaerobius assessed as susceptible isolates by CLSI agar dilution method in presence of clavulanate. The experiment is classed as functional. In a few lines: as §3
For experiment [29], the system named is Parvimonas micra. The experiment is described as follows: Antibacterial activity against beta-lactamase producing Micromonas micros by CLSI agar dilution method in presence of clavulanate. The experiment is classed as functional. In outline:
as §3

For experiment [30], the system named is Peptoniphilus asaccharolyticus. The experiment is described as follows: Antibacterial activity against beta-lactamase producing Peptoniphilus asaccharolyticus assessed as susceptible isolates by CLSI agar dilution method in presence of clavulanate. It is filed as functional. In outline: as §3

Structures are written as SMILES. Converted amounts (≈) assume the structure as drawn.

On to `CCN1CCN(C(=O)N[C@@H](C(=O)N[C@@H]2C(=O)N3[C@@H]2SC(C)(C)[C@@H]3C(=O)O)c2ccccc2)C(=O)C1=O` [PIPERACILLIN], for which the Activity with Bacteroides fragilis [1] was 95%; with Phocaeicola vulgatus, 4%; with Fusobacterium varium [2] it was 10%; in the experiment on Fusobacterium nucleatum [3], 10%; in the experiment on Fusobacterium mortiferum [4] it was 10%; with Fusobacterium varium [5], 100%. The Activity with Fusobacterium mortiferum [6] worked out at 100%; in the experiment with Clostridium tertium [11], 0%; in the experiment on Clostridium tertium [12], 100%; in experiment [13] it was 97%; in the experiment with Finegoldia magna [17], 97%. Besides, the MIC50 in experiment [7] turned out to be 0.25 µg/mL (≈ 0.483 µM); in the experiment with Clostridium tertium [8], 0.5 µg/mL; against Bacteroides fragilis [9], 8 µg/mL (≈ 15.5 µM); in experiment [10] it was 32 µg/mL (≈ 61.8 µM); against Parvimonas micra [14] it was 0.12 µg/mL (≈ 0.232 µM); in experiment [15] it was 0.12 µg/mL (≈ 0.232 µM). In the experiment with Finegoldia magna [16], the MIC50 came out at 0.03 µg/mL. Moreover, the MIC90 in experiment [7] is 2 µg/mL (≈ 3.86 µM); in the experiment on Clostridium tertium [8], 2 µg/mL; against Bacteroides fragilis [9], above 128 µg/mL; in experiment [10], above 128 µg/mL; in the experiment with Parvimonas micra [14] it was 8 µg/mL (≈ 15.5 µM); in experiment [15] it was 8 µg/mL (≈ 15.5 µM). Further, in the experiment with Finegoldia magna [16], the MIC90 was 2 µg/mL. In addition, the minimum inhibitory concentration (MIC) in the experiment with Finegoldia magna [16] turned out to be 0.03 µg/mL.
Consider `CC1(C)S[C@@H]2[C@H](NC(=O)[C@H](N)c3ccc(O)cc3)C(=O)N2[C@H]1C(=O)O` [AMOXICILLIN], for which the Activity in experiment [18] was determined as 63%; in the experiment on Fusobacterium mortiferum [20], 89%; with Fusobacterium nucleatum [21], 7%; in the experiment with Prevotella buccae [23], 81%; in [24], 81%; in the experiment with Prevotella buccae [25] it was 6%. Moreover, the Activity in the experiment with Clostridium septicum is recorded as 96%; in the experiment with Clostridium tertium [27], 4%; in [28], 94%; in experiment [30] it was 94%. In addition, the MIC50 in the experiment on Fusobacterium varium [19] is 2 µg/mL; in the experiment on Prevotella buccae [22] it was 4 µg/mL; with Bacteroides fragilis [26], 4 µg/mL; with Parvimonas micra [29], 0.25 µg/mL. The MIC90 is 4 µg/mL in the experiment on Fusobacterium varium [19], 16 µg/mL in the experiment with Prevotella buccae [22], 32 µg/mL in the experiment with Bacteroides fragilis [26] and 2 µg/mL in the experiment with Parvimonas micra [29].

By MIC50 is commonly meant the lowest concentration that inhibits either 50% of growth or 50% of the strains tested, depending on the study. For orientation: MIC90 means the lowest concentration that inhibits either 90% of growth or 90% of the strains tested, depending on the study. The term MIC denotes the least concentration at which growth counts as inhibited.
